Source: ChEMBL document CHEMBL1136886, “Optimization of benzimidazole series as opioid receptor-like 1 (ORL1) antagonists: SAR study directed toward improvement of selectivity over hERG activity” (Bioorg Med Chem Lett, 2009)

Columns and labels:
[1] = biological target: Voltage-gated inwardly rectifying potassium channel KCNH2 (Homo sapiens, UniProt Q12809); assay: Displacement of [35S]MK499 from human ERG expressed in HEK293 cells
Nociceptin receptor [2] = biological target: T1, Nociceptin receptor (Homo sapiens, UniProt P41146); assay: Displacement of [125I]Tyr14-NC/OFQ from human ORL1 receptor
Procedure, shortened: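 Membrane fractions of CHO cells expressing human ORL1; binding affinity from displacement of radioligand [125I]Tyr14-NC/OFQ.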

Nociceptin receptor [3] = biological target: T1, Nociceptin receptor; assay: Antagonist activity at ORL1 receptor expressed in CHO cells assessed as inhibition of NC/OFQ-stimulated [35S]GTPgammaS binding; type: functional, cell-based
Procedure, shortened: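 Membrane fractions of CHO cells expressing ORL1 used; functional activity measured by [35S]GTPγS binding to G proteins.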

[4] = Lipophilicity, log D at pH 7.4 by shake-flask method; type: physicochemical; details: buffer
[5] = biological target: Kappa-type opioid receptor (Homo sapiens, UniProt P41145); assay: Displacement of [3H]U69593 from human cloned kappa opioid receptor expressed in CHO cells; type: cell-based
Mu-type opioid receptor = Mu-type opioid receptor (Homo sapiens, UniProt P35372); assay: Displacement of [3H]diprenorphin from human cloned mu opioid receptor expressed in CHO cells; type: cell-based
Sequence of Mu-type opioid receptor (P35372 whole entry): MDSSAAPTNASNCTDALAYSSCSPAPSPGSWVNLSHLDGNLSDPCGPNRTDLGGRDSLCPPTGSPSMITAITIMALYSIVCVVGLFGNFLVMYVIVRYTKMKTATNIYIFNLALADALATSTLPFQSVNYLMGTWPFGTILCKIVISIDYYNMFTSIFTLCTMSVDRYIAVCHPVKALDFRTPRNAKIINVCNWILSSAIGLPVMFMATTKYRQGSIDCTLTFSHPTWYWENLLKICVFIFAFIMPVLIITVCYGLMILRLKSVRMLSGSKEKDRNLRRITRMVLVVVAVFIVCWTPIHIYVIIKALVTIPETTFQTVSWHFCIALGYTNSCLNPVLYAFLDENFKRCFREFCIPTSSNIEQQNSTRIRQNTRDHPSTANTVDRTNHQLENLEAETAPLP

Sequence of Voltage-gated inwardly rectifying potassium channel KCNH2 (Q12809 whole entry): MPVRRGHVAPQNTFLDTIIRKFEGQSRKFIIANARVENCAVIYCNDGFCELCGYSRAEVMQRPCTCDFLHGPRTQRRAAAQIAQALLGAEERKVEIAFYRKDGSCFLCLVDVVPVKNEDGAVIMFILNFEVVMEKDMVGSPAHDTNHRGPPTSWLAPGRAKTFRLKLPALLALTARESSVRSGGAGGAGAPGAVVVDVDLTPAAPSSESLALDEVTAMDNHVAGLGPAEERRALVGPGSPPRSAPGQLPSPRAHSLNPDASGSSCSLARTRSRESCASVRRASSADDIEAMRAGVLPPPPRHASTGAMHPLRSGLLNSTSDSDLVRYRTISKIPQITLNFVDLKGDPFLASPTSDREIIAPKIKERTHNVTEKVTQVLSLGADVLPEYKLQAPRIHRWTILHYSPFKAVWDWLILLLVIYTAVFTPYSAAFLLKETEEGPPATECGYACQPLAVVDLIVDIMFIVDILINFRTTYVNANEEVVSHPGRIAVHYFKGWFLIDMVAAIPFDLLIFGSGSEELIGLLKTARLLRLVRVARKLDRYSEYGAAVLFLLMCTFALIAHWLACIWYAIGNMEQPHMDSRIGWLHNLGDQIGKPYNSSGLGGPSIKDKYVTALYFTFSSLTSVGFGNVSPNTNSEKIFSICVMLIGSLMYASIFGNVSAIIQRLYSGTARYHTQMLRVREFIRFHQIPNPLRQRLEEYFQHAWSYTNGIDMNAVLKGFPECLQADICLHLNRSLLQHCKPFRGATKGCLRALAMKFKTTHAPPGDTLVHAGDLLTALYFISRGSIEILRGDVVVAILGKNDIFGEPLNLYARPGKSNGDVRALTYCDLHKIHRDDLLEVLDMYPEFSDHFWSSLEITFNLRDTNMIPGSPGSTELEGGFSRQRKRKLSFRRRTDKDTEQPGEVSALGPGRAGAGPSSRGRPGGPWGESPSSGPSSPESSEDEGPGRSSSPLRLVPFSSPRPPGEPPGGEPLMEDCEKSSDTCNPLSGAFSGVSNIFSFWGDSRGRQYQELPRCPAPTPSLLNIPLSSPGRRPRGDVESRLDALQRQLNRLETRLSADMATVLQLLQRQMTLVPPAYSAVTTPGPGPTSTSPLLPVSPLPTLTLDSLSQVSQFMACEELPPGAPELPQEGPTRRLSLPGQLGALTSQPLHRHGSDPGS
T1 sequence (P41146 whole entry): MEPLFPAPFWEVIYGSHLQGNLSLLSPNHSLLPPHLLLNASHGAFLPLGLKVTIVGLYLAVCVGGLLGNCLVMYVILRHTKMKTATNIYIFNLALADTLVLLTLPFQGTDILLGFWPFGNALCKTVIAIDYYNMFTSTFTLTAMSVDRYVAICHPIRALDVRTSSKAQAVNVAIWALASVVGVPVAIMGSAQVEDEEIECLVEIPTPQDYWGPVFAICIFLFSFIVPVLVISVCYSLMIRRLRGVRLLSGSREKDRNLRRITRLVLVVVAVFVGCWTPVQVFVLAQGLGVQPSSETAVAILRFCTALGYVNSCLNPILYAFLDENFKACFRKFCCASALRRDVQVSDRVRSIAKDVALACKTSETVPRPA
Sequence of Kappa-type opioid receptor (P41145 whole entry): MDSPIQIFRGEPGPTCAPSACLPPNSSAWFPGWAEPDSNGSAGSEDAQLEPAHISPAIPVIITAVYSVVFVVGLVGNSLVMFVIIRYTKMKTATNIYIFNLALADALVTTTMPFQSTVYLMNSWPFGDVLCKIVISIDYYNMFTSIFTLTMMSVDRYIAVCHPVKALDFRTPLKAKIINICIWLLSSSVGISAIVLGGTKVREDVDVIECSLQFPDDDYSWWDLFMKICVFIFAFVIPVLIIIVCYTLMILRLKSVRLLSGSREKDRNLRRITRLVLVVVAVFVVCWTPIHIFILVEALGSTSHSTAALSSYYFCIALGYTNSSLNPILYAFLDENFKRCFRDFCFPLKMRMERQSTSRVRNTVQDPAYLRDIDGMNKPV

Row | SMILES | IC50 [1] | IC50 (Nociceptin receptor [2]) | IC50 (Nociceptin receptor [3]) | logD [4] | IC50 [5] | IC50 (Mu-type opioid receptor)
1 | C[C@@H]1CN(CC(F)F)CCN1c1cc2[nH]c(SC(C)(C)C)nc2cc1Cl | > 10000 nM | 23 nM |  |  |  | 
2 | CCN1CCN(c2cc3[nH]c(SC(C)(C)C)nc3cc2Cl)CC1 |  | 22 nM |  |  |  | 
3 | CCN1CCN(c2cc3[nH]c(SC(C)(C)CCNC(=O)OC)nc3cc2Cl)CC1 |  | 21 nM | 8.6 nM |  |  | 
4 | CCOC(=O)N1CCC(C)(Sc2nc3cc(Cl)c(N4CCN(CC)CC4)cc3[nH]2)CC1 |  | 4.3 nM | 1.1 nM |  |  | 
5 | CCN1CCN(c2cc3[nH]c(S[C@]4(C)CC[C@@H](c5nc(C)no5)CC4)nc3cc2Cl)CC1 |  | 1.7 nM | 0.91 nM | 3.8 |  | 
6 | C[C@@H]1CN(CC#N)CCN1c1cc2[nH]c(SC(C)(C)C)nc2cc1Cl |  | 61 nM |  |  |  | 
7 | CCN1CCN(c2cc3[nH]c(S[C@]4(C)CC[C@@H](c5nnn(C)n5)CC4)nc3cc2Cl)CC1 |  | 2.2 nM | 0.9 nM | 3.1 |  | 
8 | C[C@@H]1CN(CCC#N)CCN1c1cc2[nH]c(SC(C)(C)C)nc2cc1Cl | > 10000 nM | 27 nM | 6.4 nM |  |  | 
9 | CCN1CCN(c2cc3[nH]c(S[C@]4(C)CC[C@@H](N(C)C(C)=O)CC4)nc3cc2Cl)CC1 |  | 0.81 nM | 1.3 nM | 2.7 | 160 nM | 840 nM
10 | CCN1CCN(c2cc3[nH]c(S[C@]4(C)CC[C@@H](NS(C)(=O)=O)CC4)nc3cc2Cl)CC1 | > 10000 nM | 2.1 nM | 1.8 nM | 2.5 |  | 
11 | CCN1CCN(c2cc3[nH]c(S[C@]4(C)CC[C@@H](c5nnco5)CC4)nc3cc2Cl)CC1 |  | 1.1 nM | 0.59 nM |  |  | 
12 | CCN1CCN(c2cc3[nH]c(S[C@]4(C)CC[C@@H](c5nnc(C)o5)CC4)nc3cc2Cl)CC1 |  | 1.8 nM | 7.1 nM |  |  | 
13 | C[C@@H]1CN(CC(F)(F)F)CCN1c1cc2[nH]c(SC(C)(C)C)nc2cc1Cl |  | 630 nM |  |  |  | 
14 | CCN1CCN(c2cc3[nH]c(S[C@]4(C)CC[C@@H](NC(C)=O)CC4)nc3cc2Cl)CC1 | > 10000 nM | 1.9 nM | 1.1 nM | 2.5 |  | 
15 | CCN1CCN(c2cc3[nH]c(S[C@]4(C)CC[C@H](NC(=O)OC)CC4)nc3cc2Cl)CC1 | 1500 nM | 9.5 nM | 2.1 nM |  |  | 
16 | CCN1CCN(c2cc3[nH]c(S[C@]4(C)CC[C@@H](NC(=O)OC)CC4)nc3cc2Cl)CC1 | 3500 nM | 2.4 nM | 0.72 nM | 3.4 |  | 
17 | CCN1CCN(c2cc3[nH]c(S[C@]4(C)CC[C@@H](C(=O)NC)CC4)nc3cc2Cl)CC1 | > 10000 nM | 1 nM | 1.1 nM |  |  | 
18 | CCN1CCN(c2cc3[nH]c(SC(C)(C)C)nc3cc2Cl)[C@H](C)C1 | 990 nM | 9.2 nM | 2.9 nM |  |  | 
19 | CCN1CCN(c2cc3[nH]c(S[C@]4(C)CC[C@@H](S(C)(=O)=O)CC4)nc3cc2Cl)CC1 | > 10000 nM | 6.9 nM | 4 nM |  |  | 
20 | C[C@@H]1CN(CCO)CCN1c1cc2[nH]c(SC(C)(C)C)nc2cc1Cl | 1600 nM |  |  |  |  | 
21 | CCN1CCN(c2cc3[nH]c(S[C@]4(C)CC[C@@H](N5CCCC5=O)CC4)nc3cc2Cl)CC1 | > 10000 nM | 1.4 nM | 0.55 nM | 2.9 |  | 
22 | CCN1CCN(c2cc3[nH]c(S[C@]4(C)CC[C@@H](c5nnnn5C)CC4)nc3cc2Cl)CC1 |  | 7.4 nM | 3.7 nM | 2.3 |  | 
23 | CC(=O)CN1CCN(c2cc3[nH]c(SC(C)(C)C)nc3cc2Cl)C(C)C1 (racemic) | > 10000 nM |  | 41 nM |  |  | 
24 | CCN1CCN(c2cc3[nH]c(SC4(C)CCC(NC(=O)OC)C4)nc3cc2Cl)CC1 (racemic) |  |  | 46 nM |  |  | 
